From ChEMBL document CHEMBL4014311, “Discovery of a Hepatitis C Virus NS5B Replicase Palm Site Allosteric Inhibitor (BMS-929075) Advanced to Phase 1 Clinical Studies” (J Med Chem, 2017)

What was measured:
Cytochrome P450 3A4 = Cytochrome P450 3A4 (Homo sapiens, UniProt P08684); experiment: Inhibition of microsomal CYP3A4 (unknown origin); type: ADME
[1] = Tmax in Sprague-Dawley rat at 6 mg/kg, po administered via gavage by LC/MS/MS analysis; type: ADME, organism-based; settings: in vivo
Procedure, shortened: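 Rats fasted overnight, then dosed by gavage at 6 mg/kg in 90:10 PEG-400/ethanol (v/v). Plasma sampled serially from cannula into EDTA tubes predose and at 15, 30, 45, 60 min and 2, 4, 6, 8, 24 h; n = 3. Livers removed at 6 h (satellite animals) and 24 h, homogenized in 80% acetonitrile/HBSS, assayed by LC/MS/MS. Tmax taken directly from observed data.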

[2] = biological target: Voltage-dependent L-type calcium channel subunit alpha-1C (Homo sapiens, UniProt Q13936); experiment: Inhibition of Cav1.2 (unknown origin)
Sequence of Voltage-dependent L-type calcium channel subunit alpha-1C (Q13936 whole entry): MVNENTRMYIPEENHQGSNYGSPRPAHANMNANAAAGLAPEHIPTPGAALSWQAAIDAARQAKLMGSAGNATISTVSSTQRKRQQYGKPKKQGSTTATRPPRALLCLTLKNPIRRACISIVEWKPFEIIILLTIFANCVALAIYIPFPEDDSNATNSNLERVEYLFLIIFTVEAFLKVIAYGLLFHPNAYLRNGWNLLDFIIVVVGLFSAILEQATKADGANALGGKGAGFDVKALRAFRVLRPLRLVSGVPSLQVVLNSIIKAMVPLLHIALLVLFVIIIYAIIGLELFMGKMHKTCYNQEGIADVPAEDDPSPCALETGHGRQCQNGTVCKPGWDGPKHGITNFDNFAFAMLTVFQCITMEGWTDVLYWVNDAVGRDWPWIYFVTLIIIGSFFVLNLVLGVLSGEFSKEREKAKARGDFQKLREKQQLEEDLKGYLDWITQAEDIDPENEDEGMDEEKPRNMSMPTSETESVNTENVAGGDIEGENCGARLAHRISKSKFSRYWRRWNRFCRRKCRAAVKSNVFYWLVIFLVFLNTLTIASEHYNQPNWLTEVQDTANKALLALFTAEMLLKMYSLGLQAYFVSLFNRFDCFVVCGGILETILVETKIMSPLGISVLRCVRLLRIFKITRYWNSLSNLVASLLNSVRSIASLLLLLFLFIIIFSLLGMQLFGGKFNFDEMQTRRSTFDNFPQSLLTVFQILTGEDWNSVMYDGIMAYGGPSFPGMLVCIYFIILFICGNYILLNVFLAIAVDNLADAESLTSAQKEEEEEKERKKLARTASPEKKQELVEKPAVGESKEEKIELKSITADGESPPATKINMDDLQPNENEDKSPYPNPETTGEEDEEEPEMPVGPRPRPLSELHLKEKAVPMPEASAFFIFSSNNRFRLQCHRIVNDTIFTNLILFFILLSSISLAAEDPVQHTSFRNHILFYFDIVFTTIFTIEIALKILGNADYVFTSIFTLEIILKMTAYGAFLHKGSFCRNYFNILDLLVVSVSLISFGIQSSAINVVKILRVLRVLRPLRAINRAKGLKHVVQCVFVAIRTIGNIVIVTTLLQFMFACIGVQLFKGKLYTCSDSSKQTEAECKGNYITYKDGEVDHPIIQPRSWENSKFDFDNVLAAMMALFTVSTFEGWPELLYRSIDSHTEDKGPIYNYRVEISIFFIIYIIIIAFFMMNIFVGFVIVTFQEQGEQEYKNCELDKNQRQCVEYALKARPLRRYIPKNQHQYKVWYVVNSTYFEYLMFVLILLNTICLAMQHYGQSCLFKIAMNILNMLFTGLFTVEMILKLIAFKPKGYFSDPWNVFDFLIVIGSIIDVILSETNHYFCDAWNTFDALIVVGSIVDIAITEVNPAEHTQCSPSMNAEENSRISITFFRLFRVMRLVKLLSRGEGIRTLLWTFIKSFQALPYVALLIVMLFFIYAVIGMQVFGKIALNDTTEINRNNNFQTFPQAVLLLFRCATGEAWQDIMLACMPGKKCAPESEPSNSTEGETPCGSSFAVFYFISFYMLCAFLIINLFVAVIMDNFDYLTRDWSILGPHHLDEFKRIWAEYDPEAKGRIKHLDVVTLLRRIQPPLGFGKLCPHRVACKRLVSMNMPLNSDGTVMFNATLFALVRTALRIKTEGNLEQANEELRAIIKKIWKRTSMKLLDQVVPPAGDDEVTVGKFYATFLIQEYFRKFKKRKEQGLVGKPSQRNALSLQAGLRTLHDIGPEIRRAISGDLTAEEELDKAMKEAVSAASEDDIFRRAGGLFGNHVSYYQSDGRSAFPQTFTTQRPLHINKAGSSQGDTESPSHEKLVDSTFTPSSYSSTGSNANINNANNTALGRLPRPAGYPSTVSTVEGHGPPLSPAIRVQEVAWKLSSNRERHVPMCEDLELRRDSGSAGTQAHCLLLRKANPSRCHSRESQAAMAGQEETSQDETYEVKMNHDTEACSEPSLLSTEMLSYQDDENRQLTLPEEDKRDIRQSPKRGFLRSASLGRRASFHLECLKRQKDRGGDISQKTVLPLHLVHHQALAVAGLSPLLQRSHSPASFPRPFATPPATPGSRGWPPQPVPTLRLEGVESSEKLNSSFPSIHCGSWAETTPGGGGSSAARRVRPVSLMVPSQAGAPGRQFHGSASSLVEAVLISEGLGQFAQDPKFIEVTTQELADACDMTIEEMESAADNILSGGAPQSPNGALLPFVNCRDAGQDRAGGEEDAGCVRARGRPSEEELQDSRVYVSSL

Sequence of Cytochrome P450 3A4 (P08684 whole entry): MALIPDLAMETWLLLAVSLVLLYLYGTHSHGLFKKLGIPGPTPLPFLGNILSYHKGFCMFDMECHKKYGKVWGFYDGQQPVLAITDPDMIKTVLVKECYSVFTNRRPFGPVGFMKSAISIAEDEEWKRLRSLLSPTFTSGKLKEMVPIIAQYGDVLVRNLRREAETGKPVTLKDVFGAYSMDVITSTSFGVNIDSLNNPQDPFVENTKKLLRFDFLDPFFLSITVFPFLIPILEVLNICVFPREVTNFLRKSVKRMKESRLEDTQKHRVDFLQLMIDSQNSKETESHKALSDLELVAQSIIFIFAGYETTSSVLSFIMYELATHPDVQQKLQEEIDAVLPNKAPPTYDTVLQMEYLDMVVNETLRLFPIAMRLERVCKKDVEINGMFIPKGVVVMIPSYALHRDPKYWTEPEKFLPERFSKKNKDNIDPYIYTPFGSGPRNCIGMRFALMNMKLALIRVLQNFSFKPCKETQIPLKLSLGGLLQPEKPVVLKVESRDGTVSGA

CNC(=O)c1c(-c2ccc(F)cc2)oc2ccc(-c3cc(C(=O)NC4(c5ncccn5)CC4)ccc3C)c(F)c12 [BMS-929075]
IC50 (Cytochrome P450 3A4): > 13 µM | Tmax [1]: 4 h | inhibition (INH) [2]: Not Active
